Data set [1] deals with Voltage-dependent T-type calcium channel subunit alpha-1G (Homo sapiens, UniProt O43497). Description: Inhibition of Cav3.1 alpha1G (unknown origin) expressed in HEK293 cells by whole-cell patch clamp method. Type of data set: cell-based. In outline: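 Whole-cell patch clamp on HEK293 cells expressing Cav3.1 or Cav3.2. T-type currents evoked every 15 s by a 50-ms step from −100 mV to −30 mV. External solution (mM): 140 NaCl, 2 CaCl₂, 10 HEPES, 10 glucose, pH 7.4.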

Another data set deals with CYP2D6 (Homo sapiens, UniProt P10635). As to the kind of experiment: Inhibition of human CYP2D6 assessed as remaining activity at 10 uM using vivid CYP450 substrate measured after 15 mins by fluorescence assay relative to quinidine. Conditions: probe vivid CYP450 substrate, read-out: Activity. Type of data set: ADME. In short, it runs like this: (§1)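 Vivid fluorescence CYP assay: test compound at […] in water, mixed with BACULOSOMES master pre-mix and regeneration system, preincubated 15 min at 37 °C. Reaction started with Vivid substrate and NADPH. Remaining activity read by fluorescence as % of control, triplicate, mean ± SD. Isoform-specific reference inhibitors: α-naphthoflavone (1A2), sulfaphenazole (2C9), quinidine (2D6), ketoconazole (3A4).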
Sequence of CYP2D6 (P10635 whole entry, canonical isoform): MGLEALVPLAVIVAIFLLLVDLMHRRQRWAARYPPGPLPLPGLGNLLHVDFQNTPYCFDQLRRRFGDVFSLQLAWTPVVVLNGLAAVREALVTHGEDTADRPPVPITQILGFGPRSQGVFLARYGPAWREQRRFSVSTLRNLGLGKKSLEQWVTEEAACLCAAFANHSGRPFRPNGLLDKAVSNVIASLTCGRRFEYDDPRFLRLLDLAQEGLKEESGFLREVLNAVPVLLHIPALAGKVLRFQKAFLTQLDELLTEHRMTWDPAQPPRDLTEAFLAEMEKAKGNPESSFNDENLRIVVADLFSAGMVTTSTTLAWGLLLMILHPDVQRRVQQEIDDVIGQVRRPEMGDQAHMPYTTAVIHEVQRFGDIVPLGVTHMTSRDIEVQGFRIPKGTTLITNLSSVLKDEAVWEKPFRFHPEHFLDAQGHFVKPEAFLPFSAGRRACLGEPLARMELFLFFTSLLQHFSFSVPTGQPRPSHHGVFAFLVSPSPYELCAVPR

For data set [2], the target named is Voltage-gated inwardly rectifying potassium channel KCNH2 (Homo sapiens, UniProt Q12809). Description: Inhibition of human ERG expressed in CHOK1 cells by whole-cell patch clamp method. Type of data set: cell-based, CHO-K1.
Sequence of Voltage-gated inwardly rectifying potassium channel KCNH2 (Q12809 whole entry): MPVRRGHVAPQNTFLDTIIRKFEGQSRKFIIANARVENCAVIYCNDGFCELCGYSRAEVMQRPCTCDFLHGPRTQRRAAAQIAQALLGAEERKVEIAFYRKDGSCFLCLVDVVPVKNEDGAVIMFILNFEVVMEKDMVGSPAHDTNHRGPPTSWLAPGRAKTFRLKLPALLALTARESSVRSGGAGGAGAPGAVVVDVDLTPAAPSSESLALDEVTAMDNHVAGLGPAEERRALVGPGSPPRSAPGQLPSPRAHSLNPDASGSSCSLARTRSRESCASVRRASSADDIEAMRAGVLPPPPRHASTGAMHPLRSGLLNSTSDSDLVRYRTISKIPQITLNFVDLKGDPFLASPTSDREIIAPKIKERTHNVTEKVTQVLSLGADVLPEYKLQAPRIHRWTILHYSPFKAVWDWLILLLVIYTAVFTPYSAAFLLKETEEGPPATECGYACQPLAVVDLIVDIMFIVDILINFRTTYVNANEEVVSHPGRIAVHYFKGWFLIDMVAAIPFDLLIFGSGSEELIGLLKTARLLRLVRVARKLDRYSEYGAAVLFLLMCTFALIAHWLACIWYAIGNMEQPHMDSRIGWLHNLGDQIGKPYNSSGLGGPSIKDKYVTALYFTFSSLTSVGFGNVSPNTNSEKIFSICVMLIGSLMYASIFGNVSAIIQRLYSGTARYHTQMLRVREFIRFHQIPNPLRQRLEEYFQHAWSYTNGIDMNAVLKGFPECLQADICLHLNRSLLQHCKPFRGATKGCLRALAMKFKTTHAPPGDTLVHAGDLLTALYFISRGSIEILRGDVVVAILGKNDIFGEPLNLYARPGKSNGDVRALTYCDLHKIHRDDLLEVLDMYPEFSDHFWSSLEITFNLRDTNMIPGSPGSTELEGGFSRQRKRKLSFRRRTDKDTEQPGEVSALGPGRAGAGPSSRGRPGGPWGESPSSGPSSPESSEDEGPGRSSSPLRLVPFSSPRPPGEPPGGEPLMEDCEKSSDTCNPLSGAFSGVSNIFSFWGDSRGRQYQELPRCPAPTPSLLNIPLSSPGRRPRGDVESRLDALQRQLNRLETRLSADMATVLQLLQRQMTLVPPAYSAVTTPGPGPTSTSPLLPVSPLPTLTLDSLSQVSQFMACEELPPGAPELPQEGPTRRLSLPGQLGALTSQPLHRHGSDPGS
In data set [3] the test system is Rattus norvegicus. Description: Antineuropathic pain activity in rat spinal nerve ligation model assessed as effect on mechanical allodynia by measuring frequency of paw withdrawal at 100 mg/kg, po measured at 3 hrs relative to control. Type of data set: functional. In short, it runs like this:
(§2)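 Spinal nerve ligation rats tested 2 weeks after nerve surgery, 100 mg/kg oral, n = 4 per group. Behaviour re-tested at 1, 3 and 5 h after dosing. Mechanical allodynia: von Frey filament applied five times, every 3–4 s, to the hind paw on a wire mesh floor. Cold allodynia: acetone applied to the plantar hind paw on a metal mesh floor.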

For data set [4], the system named is Rattus norvegicus. Description: Antineuropathic pain activity in rat spinal nerve ligation model assessed as effect on mechanical allodynia by measuring frequency of paw withdrawal at 100 mg/kg, po measured at 5 hrs relative to control. The format is functional. In outline: as §2
Data set [5] concerns Rattus norvegicus. Description: Antineuropathic pain activity in rat spinal nerve ligation model assessed as effect on mechanical allodynia by measuring frequency of paw withdrawal at 100 mg/kg, po measured at 1 hr relative to control. Type of data set: functional. In short, it runs like this: as §2
In a further data set the target is CYP3A4 (Homo sapiens, UniProt P08684). As to the kind of experiment: Inhibition of human CYP3A4 assessed as remaining activity at 10 uM using vivid CYP450 substrate measured after 15 mins by fluorescence assay relative to ketoconazole. Type of data set: ADME. The settings on record: probe vivid CYP450 substrate, read-out: Activity. In outline:
as §1

The test system of data set [6] is Rattus norvegicus. Description: Antineuropathic pain activity in rat spinal nerve ligation model assessed as effect on mechanical allodynia by measuring frequency of paw withdrawal at 100 mg/kg, po measured at 5 hrs relative to gabapentin. Type of data set: functional. In outline: as §2
Data set [7] is described as follows: Terminal half life in Sprague-Dawley rat at 10 mg/kg, iv. The format is ADME, organism-based. The settings on record: in vivo, read-out: beta t1/2.
Data set [8] can be described thus: AUC (0 to infinity) in Sprague-Dawley rat at 10 mg/kg, iv. The settings on record: in vivo. The format is ADME, organism-based. Set-up: dose 10 mg/kg, route intravenous, time infinity.
Data set [9] relates to Rattus norvegicus. As to the kind of experiment: Antineuropathic pain activity in rat spinal nerve ligation model assessed as effect on cold allodynia by measuring frequency of paw withdrawal at 100 mg/kg, po measured at 5 hrs relative to control. The format is functional. In short, it runs like this: as §2
Data set [10] can be described thus: Drug uptake in Sprague-Dawley rat brain at 10 mg/kg, iv at 2 hrs post dose. The settings on record: read-out: Drug uptake. Type of data set: ADME, organism-based.
Data set [11] concerns Rattus norvegicus. Description: Antineuropathic pain activity in rat spinal nerve ligation model assessed as effect on mechanical allodynia by measuring frequency of paw withdrawal at 100 mg/kg, po measured at 3 hrs relative to gabapentin. The format is functional. In outline: as §2
Data set [12] is described as follows: Plasma concentration in Sprague-Dawley rat at 10 mg/kg, po at 2 hrs post dose. The format is ADME, organism-based.
Data set [13] is described as follows: AUC (0 to infinity) in Sprague-Dawley rat at 10 mg/kg, po. The format is ADME, organism-based. The arrangement: dose 10 mg/kg, time infinity, route oral. Conditions: in vivo.
Data set [14] can be described thus: Drug excretion in Sprague-Dawley rat at 10 mg/kg, iv. Type of data set: ADME, organism-based. The settings on record: in vivo, read-out: Drug excretion.
A short description of data set [15]: Total clearance in Sprague-Dawley rat at 10 mg/kg, iv. The format is ADME, organism-based. The settings on record: in vivo.
The nature of data set [16]: Ratio of drug level in brain to plasma in Sprague-Dawley rat at 10 mg/kg, iv at 2 hrs post dose. Type of data set: ADME, organism-based. The settings on record: read-out: BPR.

By IC50 is commonly meant the concentration needed to halve the response being measured. For orientation: AUC(0-inf) means the area under the concentration-time curve extrapolated to infinity. By clearance is commonly meant the rate of elimination divided by the concentration.

Sequence of CYP3A4 (P08684 whole entry): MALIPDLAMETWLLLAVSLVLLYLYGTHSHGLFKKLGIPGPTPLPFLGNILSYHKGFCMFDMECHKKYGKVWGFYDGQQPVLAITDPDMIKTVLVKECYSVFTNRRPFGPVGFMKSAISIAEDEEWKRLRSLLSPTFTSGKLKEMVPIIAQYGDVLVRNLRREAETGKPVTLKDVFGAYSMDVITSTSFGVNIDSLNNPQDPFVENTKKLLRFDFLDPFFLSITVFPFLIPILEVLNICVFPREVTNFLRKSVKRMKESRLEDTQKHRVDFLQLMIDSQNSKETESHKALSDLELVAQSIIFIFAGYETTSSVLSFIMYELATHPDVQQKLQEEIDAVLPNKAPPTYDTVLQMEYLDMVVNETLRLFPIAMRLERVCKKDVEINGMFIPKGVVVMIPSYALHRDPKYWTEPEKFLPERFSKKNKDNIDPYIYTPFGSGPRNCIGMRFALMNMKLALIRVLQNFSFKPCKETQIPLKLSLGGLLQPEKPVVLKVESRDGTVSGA
Sequence of Voltage-dependent T-type calcium channel subunit alpha-1G (O43497 whole entry): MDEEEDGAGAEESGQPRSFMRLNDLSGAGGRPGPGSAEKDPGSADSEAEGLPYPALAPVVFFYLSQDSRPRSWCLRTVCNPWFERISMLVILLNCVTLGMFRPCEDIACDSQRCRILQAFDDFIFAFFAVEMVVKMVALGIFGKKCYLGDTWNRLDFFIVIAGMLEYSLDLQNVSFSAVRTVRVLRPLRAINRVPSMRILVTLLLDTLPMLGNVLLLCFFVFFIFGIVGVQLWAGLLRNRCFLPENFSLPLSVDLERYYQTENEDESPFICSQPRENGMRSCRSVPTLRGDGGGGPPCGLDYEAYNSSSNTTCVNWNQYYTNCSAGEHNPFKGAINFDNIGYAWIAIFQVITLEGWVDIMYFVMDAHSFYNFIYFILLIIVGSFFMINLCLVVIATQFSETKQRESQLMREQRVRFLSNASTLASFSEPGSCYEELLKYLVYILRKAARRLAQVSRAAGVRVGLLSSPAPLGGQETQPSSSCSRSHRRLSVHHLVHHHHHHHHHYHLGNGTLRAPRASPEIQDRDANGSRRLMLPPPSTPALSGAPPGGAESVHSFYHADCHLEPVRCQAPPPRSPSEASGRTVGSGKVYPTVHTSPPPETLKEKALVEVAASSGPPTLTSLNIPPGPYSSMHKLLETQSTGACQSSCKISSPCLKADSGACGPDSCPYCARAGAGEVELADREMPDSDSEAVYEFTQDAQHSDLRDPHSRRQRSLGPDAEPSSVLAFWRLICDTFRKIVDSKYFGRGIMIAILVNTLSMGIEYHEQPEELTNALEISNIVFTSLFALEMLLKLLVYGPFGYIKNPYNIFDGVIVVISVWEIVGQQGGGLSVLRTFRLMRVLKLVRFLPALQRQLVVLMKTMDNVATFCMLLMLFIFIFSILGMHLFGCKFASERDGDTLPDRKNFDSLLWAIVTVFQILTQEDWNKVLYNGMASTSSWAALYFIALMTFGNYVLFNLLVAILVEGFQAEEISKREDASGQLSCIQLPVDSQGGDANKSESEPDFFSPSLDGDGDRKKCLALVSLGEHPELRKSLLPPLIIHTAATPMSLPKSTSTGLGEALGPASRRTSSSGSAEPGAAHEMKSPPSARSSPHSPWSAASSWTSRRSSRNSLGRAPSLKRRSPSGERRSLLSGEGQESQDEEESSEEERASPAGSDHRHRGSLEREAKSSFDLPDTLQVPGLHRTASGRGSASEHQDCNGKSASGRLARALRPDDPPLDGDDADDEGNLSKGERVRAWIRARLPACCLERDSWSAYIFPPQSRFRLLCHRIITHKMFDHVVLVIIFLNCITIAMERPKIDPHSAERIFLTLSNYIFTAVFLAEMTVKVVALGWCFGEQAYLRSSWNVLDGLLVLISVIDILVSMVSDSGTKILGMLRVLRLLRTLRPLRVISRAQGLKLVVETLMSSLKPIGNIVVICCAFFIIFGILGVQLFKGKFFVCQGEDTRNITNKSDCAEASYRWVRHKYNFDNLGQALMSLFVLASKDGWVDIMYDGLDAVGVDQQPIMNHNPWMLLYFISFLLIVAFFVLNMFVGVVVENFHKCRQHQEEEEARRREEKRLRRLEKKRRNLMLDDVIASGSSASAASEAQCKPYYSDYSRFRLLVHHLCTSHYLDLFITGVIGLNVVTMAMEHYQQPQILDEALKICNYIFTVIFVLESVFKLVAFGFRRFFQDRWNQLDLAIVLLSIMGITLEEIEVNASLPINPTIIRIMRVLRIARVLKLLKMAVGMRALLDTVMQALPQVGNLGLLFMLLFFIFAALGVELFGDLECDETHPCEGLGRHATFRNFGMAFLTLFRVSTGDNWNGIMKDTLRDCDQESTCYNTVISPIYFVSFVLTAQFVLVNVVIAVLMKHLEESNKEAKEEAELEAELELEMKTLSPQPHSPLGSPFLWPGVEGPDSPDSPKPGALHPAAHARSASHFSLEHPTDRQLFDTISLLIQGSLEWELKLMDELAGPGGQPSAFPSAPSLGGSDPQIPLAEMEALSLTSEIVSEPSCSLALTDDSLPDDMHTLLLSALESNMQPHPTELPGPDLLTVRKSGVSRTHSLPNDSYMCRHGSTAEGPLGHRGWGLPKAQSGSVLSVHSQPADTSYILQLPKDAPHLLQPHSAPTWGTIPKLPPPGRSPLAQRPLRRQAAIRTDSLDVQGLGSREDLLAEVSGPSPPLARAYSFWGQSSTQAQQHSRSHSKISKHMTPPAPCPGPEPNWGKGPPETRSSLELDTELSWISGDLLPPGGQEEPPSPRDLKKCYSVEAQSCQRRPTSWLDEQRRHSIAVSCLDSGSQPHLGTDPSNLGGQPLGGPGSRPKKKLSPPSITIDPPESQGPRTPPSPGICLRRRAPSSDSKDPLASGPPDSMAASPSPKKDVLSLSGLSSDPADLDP

On to `CC(C)Cc1cc(CNS(=O)(=O)c2cccc(F)c2)nn1-c1ccccc1`, for which the IC50 is 3.2 µM in data set [1] and 14.5 µM in [2]. Moreover, the activity at 0.25 h, 10 µM at CYP2D6 worked out at 204%; on CYP3A4 it was 80.1%. Moreover, the MPE in the data set on Rattus norvegicus [3] is 29.68%; in the data set on Rattus norvegicus [4] it was 19.48%; with Rattus norvegicus [5], 1.63%; in the data set on Rattus norvegicus [6] it was 43.02%; in the data set with Rattus norvegicus [9] it was 80.82%; in the data set on Rattus norvegicus [11] it was 52.13%. Besides, the half-life in [7] is 55.7 min. In addition, the AUC(0-inf) is 2020 ng·h/mL in data set [8] and 168 ng·h/mL in [13]. The concentration at 2 h turned out to be 366 ng/mL in data set [10] and 50 ng/mL in data set [12]. In data set [14], the dose excreted was determined as 0%. The compound further showed a clearance in [15] of 83.8 mL/min/kg. Further, the Kp at 2 h in [16] worked out at 1.4.
